Our source for the IC50, Activity and inhibition values is ChEMBL document CHEMBL4732082, “Development of novel benzimidazole-derived neddylation inhibitors for suppressing tumor growth invitro and invivo” (Eur J Med Chem, 2021).

Broadly, the IC50 is the concentration that inhibits the measured activity by half. In general, inhibition refers to the drop in the measured response relative to a control, in per cent.

In one series the test system is NCI-H1299. The series can be described thus: Antiproliferative activity against human H1299 cells incubated for 48 hrs by CCK-8 assay. Type of series: functional, cell-based. To be noted: NCI-H1299, 48 h. An outline of the steps:
(§1)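 Cells from ATCC, passaged six times, grown in DMEM with 10% FBS and penicillin/streptomycin at 37 °C under 5% CO2. Seeded at 2500 cells/well, cultured overnight, treated 48 h, viability read by CCK-8. Run in triplicate; values are the mean of three experiments.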
For orientation: Tetrazolium assays rely on reduction of a dye to a coloured formazan, in cell work by metabolically active cells.

The subject of series [1] is A549. The series can be described thus: Antiproliferative activity against human A549 cells assessed as inhibition of cell proliferation at 100 uM incubated for 48 hrs by CCK-8 assay relative to control. Type of series: functional. More on the design: scale not given: the % may be the effect or the level left. In outline: as §1
Series [2] concerns A549. Briefly: Antiproliferative activity against human A549 cells incubated for 48 hrs by CCK-8 assay. Type of series: functional, cell-based. Conditions: A549, 48 h. In outline: as §1
Series [3] addresses T1, NEDD8-activating enzyme E1 catalytic subunit (Homo sapiens, UniProt Q8TBC4).
T1 sequence (Q8TBC4 whole entry): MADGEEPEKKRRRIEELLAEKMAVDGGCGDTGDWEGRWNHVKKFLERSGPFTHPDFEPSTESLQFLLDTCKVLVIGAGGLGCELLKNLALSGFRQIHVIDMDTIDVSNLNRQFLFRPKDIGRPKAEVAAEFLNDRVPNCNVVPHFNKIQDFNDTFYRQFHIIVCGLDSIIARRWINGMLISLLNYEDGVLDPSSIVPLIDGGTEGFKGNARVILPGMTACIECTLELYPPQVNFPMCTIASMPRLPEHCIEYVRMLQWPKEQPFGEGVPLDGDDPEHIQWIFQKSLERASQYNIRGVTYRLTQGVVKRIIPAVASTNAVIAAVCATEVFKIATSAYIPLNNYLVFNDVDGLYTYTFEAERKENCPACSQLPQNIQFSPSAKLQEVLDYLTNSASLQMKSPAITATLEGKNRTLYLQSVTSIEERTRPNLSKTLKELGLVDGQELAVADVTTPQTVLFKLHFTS
Briefly: Inhibition of NAE (unknown origin)-mediated neddylation assessed as suppression of cullin1-Nedd8 adduct formation preincubated for 10 mins followed by ATP addition and measured after 30 mins by immunoblot analysis. Background: Immunoblotting shows a protein as a band on a membrane.

The next series has as its system BEAS-2B. The series can be described thus: Cytotoxicity against human BEAS-2B cells incubated for 48 hrs by CCK-8 assay. Type of series: cell-based. In outline: as §1
Series [4] has as its target T2, NEDD8-activating enzyme E1 regulatory subunit (Homo sapiens) (UniProt Q13564).
T2 sequence (whole entry): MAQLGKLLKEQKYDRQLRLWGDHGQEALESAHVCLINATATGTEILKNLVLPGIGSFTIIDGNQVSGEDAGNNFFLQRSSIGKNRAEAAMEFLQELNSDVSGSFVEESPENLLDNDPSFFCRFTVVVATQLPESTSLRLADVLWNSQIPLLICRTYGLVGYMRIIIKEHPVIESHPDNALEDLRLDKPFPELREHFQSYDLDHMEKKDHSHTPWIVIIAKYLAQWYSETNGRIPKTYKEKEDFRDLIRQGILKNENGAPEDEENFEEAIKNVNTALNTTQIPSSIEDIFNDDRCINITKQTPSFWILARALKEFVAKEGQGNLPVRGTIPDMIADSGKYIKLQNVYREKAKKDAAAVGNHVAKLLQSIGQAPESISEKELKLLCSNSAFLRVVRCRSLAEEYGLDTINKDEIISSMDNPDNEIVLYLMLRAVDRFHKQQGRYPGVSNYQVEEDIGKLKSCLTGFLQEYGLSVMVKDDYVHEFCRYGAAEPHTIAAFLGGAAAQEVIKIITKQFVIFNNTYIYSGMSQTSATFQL
The series can be described thus: Inhibition of NAE (unknown origin)-mediated neddylation assessed as suppression of cullin1-Nedd8 adduct formation at 25 uM preincubated for 10 mins followed by ATP addition and measured after 30 mins by immunoblot analysis relative to control. Conditions: time 40.0 min.

The nature of series [5]: Cytotoxicity against human […] cells incubated for 48 hrs by CCK-8 assay. Type of series: cell-based. In outline:
as §1

Series [6] is described as follows: Toxicity in nude mouse assessed as effect on body weight at 30 mg/kg, qd after 24 days. To be noted: in vivo, 576 h, time 24 day. Type of series: organism-based. An outline of the steps: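 Female nude mice were inoculated subcutaneously with 2×10^6 A549 cells in 0.1 mL PBS. At tumor volume 70–100 mm³, mice were randomized into 5 groups of 6. Dosing was ip or oral gavage, once daily on a 5-days-on/2-days-off schedule, with 10% 2-hydroxypropyl-β-cyclodextrin/water as vehicle control. Body weight and tumor volume were measured every two days; tumors were weighed at sacrifice. Significance by two-tailed Student's t-test.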

As to `CCOc1nc2cccc(C(=O)NCCc3cc(Cl)ccc3Cl)c2n1Cc1ccc(-c2ccccc2-c2nnn[nH]2)cc1`, the IC50 amounted to 36.7 µM in the series with NCI-H1299; 39.3 µM in the series with A549 [2]; 6.67 µM in series [3]; 80.8 µM in the series on BEAS-2B; 64.9 µM in series [5]. The Activity in the series on A549 [1] was 77.6%. Besides, the inhibition in series [4] is 82.9%.

For the compound `CCOc1nc2cccc(C(=O)NCCc3c[nH]c4ccccc34)c2n1Cc1ccc(-c2ccccc2-c2nnn[nH]2)cc1`, the IC50 was 18.2 µM with NCI-H1299; 19.1 µM in the series on A549 [2]; 9.94 µM in series [3]; 37.9 µM with BEAS-2B; 44.7 µM in series [5]. Also, the Activity in the series with A549 [1] is listed as 71.6%. The inhibition in series [4] is 74.7%.

On to `CCOc1nc2cccc(C(=O)OC(C)OC(=O)OC3CCCCC3)c2n1Cc1ccc(-c2ccccc2-c2nnn[nH]2)cc1` (stereo unspecified) [CANDESARTAN CILEXETIL], for which the Activity entry in series [6] was “Non-Toxic”. Further, the IC50 in series [3] worked out at 16.4 µM.
